Screening data deposited in PubChem BioAssay by several laboratories.
Sampled rows, rich in hits. Any-hit rate of the full collection: about 4.8%.
PAFAH2 FP inh: PAFAH2 (human) inhibition | Q99487 | recombinant PAFAH2, FP-rhodamine activity probe, fluorescence polarization | inhibition, % at 3.39 µM | hit rate 0.99% among 340,000 | AID 492956;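 active means inhibition above the mean over all tested compounds plus 3 SD, cut at about 30% in these data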;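 further: inhibitors block probe labeling of enzyme so polarization drops; 0% = enzyme with DMSO and 100% = wells lacking PAFAH2 protein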
GRIN3A LBD mod: modulators (binders) of human NR3A ligand-binding domain | AID 1259313 | NR3A LBD differential scanning fluorimetry, Tm shift; 0% = protein alone, 100% = glycine-bound protein | Tm shift relative to glycine control, % at 25 µM | hit rate 2.5% among 340,000;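 active means melting temperature shift of at least 10% of the positive control shift, at one fixed dose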
pPAFAH inh: pPAFAH (human) enzyme inhibition. inhibition, % at 3.39 µM. hit rate 1.5% among 330,000. Q13093. AID 463082. recombinant pPAFAH, FP-rhodamine probe fluorescence polarization;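 active means inhibition above the mean inhibition across the screen plus 3 SD, cut at about 25% in these data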;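 further: inhibitors block binding of the rhodamine activity-based probe so polarization drops; 0% = enzyme with DMSO and 100% = wells lacking pPAFAH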
PAFAH1B2 inh: PAFAH1B2 (human) inhibition; hit rate 1.2% among 340,000; AID 492953; inhibition, % at 3.39 µM; recombinant PAFAH1B2, FP-rhodamine activity probe, fluorescence polarization;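 active means inhibition above the mean of all tested compounds plus 3 SD, cut at about 24% in these data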;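 further: 0% = enzyme with DMSO and 100% = wells lacking PAFAH1B2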
PAFAH1B3 FP inh: PAFAH1B3 (human) inhibition. Q15102. recombinant PAFAH1B3, FP-rhodamine probe, fluorescence polarization. inhibition, % at 3.39 µM. hit rate 0.28% among 340,000;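 active means inhibition above the screen-wide average of all tested compounds plus 3 SD, cut at about 25% in these data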;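 further: 0% = enzyme with DMSO only and 100% = wells lacking PAFAH1B3 protein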
UCH37 DUB inh: human UCH37 deubiquitinating enzyme inhibition | AID 588478 | Q9Y5K5 | hit rate 0.33% among 330,000 | purified proteasome/UCH37, Ub-AMC cleavage fluorescence | inhibition, % (concentration not given with the values);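 active means mean inhibition over replicate wells above about 20%, limit read from the data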;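 further: 0% = compound-free wells with enzyme and 100% = wells lacking proteasome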
Target sequence (Q9Y5K5 whole entry, looked up): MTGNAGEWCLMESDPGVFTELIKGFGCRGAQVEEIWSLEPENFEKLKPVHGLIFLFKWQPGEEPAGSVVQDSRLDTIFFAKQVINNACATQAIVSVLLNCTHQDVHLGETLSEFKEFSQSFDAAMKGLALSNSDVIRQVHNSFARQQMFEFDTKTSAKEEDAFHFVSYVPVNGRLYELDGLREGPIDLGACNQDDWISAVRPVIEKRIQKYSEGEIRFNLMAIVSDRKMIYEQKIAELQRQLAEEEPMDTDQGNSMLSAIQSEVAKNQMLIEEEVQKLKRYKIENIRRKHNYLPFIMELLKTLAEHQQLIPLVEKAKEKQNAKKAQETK
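System: Proteasome-associated human UCH37 deubiquitinase; Input: 0.15 nM proteasome in added enzyme buffer; Also added: Ub-AMC substrate from 1 µM stock; Incubation: 30 min compound-proteasome preincubation then 25 min substrate reaction, room temperature; Detection: fluorescence, ex 355 nm, em 460 nm; Read-out: % inhibition of Ub-AMC cleavage fluorescence; Benchmarks: no-proteasome and no-compound wells.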
PAFAH2 FP conf: confirmation of human PAFAH2 inhibitors; shares compounds with PAFAH2 FP inh; recombinant PAFAH2, FP-rhodamine activity probe, fluorescence polarization; inhibition, % at 3.39 µM; hit rate 65% among 2,300; AID 493030;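 active means mean inhibition over three repeats above a set limit taken from the earlier primary screen, cut at about 30% in these data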;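 further: inhibitor blocks binding of rhodamine activity probe so polarization falls; 0% = enzyme with DMSO and 100% = wells lacking PAFAH2 protein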
Active calls of the source: *; nt = not tested or not shown.

SMILES	PAFAH2 FP inh	GRIN3A LBD mod	pPAFAH inh	PAFAH1B2 inh	PAFAH1B3 FP inh	UCH37 DUB inh	PAFAH2 FP conf
Cc1ccc(S(=O)(=O)N2CCOCC2)cc1NC(=O)COC(=O)c1cnc(Cl)c(Cl)c1	7	0	nt	-1	3	5	nt
Cc1nnc(SCC2=C(C(=O)O)N3C(=O)C(NC(=O)Cc4ccccc4)C3SC2)s1 (centres undefined)	79*	-1	17	2	3	4	65*
CCOc1ccc(C(=O)OCC(=O)Nc2ccc(SC(F)F)cc2)cc1OCC	80*	1	11	0	-2	0	77*
O=C(/C=C/c1ccc(OC(F)F)cc1)OCC(=O)N1CCc2ccccc21	5	-2	1	1	4	-2	nt
O=C(COC(=O)c1n[nH]c2ccccc12)Nc1ccc(Cl)cc1[N+](=O)[O-]	73*	-2	-8	9	1	4	64*
COC(=O)c1ccc(Cn2nc(C)cc2C)cc1	1	1	-5	1	4	-1	nt
O=C(CSc1nc2ccccc2o1)NN=Cc1ccccc1C(=O)O	nt	nt	nt	nt	nt	4	nt
N#Cc1ccccc1NC(=O)COC(=O)/C=C/c1ccc(S(=O)(=O)N2CCOCC2)cc1	51*	1	6	2	5	3	31*
O=C(COC(=O)C1CC1)Nc1ccc(N=Nc2ccccc2)cc1	85*	0	10	3	4	4	78*
CN(C)S(=O)(=O)c1ccc(Cl)c(NC(=O)COC(=O)/C=C/c2ccco2)c1	46*	-2	2	0	1	3	47*
NC(=O)CN1C(=O)C(=c2sc3nc(=O)c(Cc4ccccc4)nn3c2=O)c2ccccc21	nt	nt	nt	nt	nt	5	nt
N#Cc1ccccc1OCC(=O)NNC(=O)CCC1CCCC1	41*	-1	16	6	1	1	26
C=CCOc1ccc(/C=C/C(=O)OCC(=O)NCCc2ccccc2)cc1	28	3	6	-2	-2	-6	nt
O=C(O)CCCN1C(=O)/C(=C\C(Cl)=C\c2ccccc2)SC1=S	61*	1	nt	4	8	8	17
CC1CCCC(NC(=O)COC(=O)c2ccc3ncsc3c2)C1C (centres undefined)	85*	-2	-4	4	3	3	76*
COc1ccc(C(=O)ON=C2CCN(C)CC2)cc1	75*	-1	3	5	1	2	63*
COc1ccc(/C=C/C(=O)OCC(=O)Nc2cccc(C(C)=O)c2)cc1	90*	3	-1	0	1	-1	81*
CN(C)c1cc(NN=Cc2ccccc2C(F)(F)F)nc(N(C)C)n1	nt	nt	nt	nt	nt	-9	nt
O=C(ON=C1CCCc2occc21)c1ccc(Cl)cc1Cl	nt	nt	nt	nt	nt	6	nt
Cn1c(N=Cc2cc(Cl)ccc2O)nc2ccccc21	nt	nt	nt	nt	nt	-2	nt
C(=Nn1cnnc1SCc1ccccc1)c1ccco1	nt	nt	nt	nt	nt	4	nt
Cc1ccc(C(=O)OCC(=O)NCC(F)(F)F)cc1C	53*	-4	6	7	-4	5	50*
Cc1nn(-c2ccccc2)c(C)c1/C=C/C(=O)OCC(=O)Nc1ncc(C(F)(F)F)cc1Cl	45*	-7	2	-1	2	-1	35*
O=C(O)C(Cc1ccccc1)N1C(=O)/C(=C/C=C/c2ccco2)SC1=S (centres undefined)	60*	-1	nt	11	12	24*	47*
CC(=NOC(=O)c1ccc(F)cc1)c1ccc(C)cc1	nt	nt	nt	nt	nt	-1	nt
CC(C)(C)NC(=O)C(=O)NN=Cc1ccc(F)cc1	nt	nt	nt	nt	nt	2	nt
CC(=O)Nc1cccc(-c2csc(Nc3ccccn3)n2)c1	10	8	7	10	12	2	nt
Cc1ccc(C(=O)OCC(=O)NCCc2ccccc2)cc1S(=O)(=O)N1CCOCC1	23	0	13	-4	2	1	nt
O=C(/C=C/c1ccc(Cl)cc1Cl)OCC(=O)N1CCCC1	2	1	8	2	-4	3	nt
